Screening results as filed in PubChem BioAssay.
Sampled rows, rich in hits. Any-hit rate of the full collection: about 3%.
Exocytosis inh = LAMP-1 surface exposure blockers, TALL-104 cells – cell-based, flow cytometry, MLPCN library, primary screen; TALL-104 LAMP-1 surface exposure; cells stimulated with thapsigargin and PMA; inhibition, % at 10 µM; actives 0.66% (n = 360,000); AID 651702, 2012;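 active = inhibition above about 55%, limit read from the data; inconclusive = no clear call, values can overlap the other calls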
UBC13 inh = UBC13 polyubiquitin chain formation inhibitors, primary screen, biochemical, TR-FRET, uHTS | Ubiquitin-conjugating enzyme E2 N (Homo sapiens), P61088 | inhibition, % at 20 µM | actives 0.47% (n = 330,000); in the data active = inhibition above about 45%, passing the limit was not always enough; inconclusive = no clear call, values can overlap the other calls
Apaf-1 inh = inhibitors of human Apaf-1 apoptosome, primary screen, biochemical, DEVD-Rh110 fluorescence, uHTS. reconstituted apoptosome caspase-3 activity. inhibition, % at 20 µM. actives 0.71% (n = 330,000); active = inhibition of at least 40% at 20 µM;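 also: plate controls were DMSO wells for no effect and DEVD-CHO caspase inhibitor wells for full effect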
Target sequence (O14727 whole entry, looked up): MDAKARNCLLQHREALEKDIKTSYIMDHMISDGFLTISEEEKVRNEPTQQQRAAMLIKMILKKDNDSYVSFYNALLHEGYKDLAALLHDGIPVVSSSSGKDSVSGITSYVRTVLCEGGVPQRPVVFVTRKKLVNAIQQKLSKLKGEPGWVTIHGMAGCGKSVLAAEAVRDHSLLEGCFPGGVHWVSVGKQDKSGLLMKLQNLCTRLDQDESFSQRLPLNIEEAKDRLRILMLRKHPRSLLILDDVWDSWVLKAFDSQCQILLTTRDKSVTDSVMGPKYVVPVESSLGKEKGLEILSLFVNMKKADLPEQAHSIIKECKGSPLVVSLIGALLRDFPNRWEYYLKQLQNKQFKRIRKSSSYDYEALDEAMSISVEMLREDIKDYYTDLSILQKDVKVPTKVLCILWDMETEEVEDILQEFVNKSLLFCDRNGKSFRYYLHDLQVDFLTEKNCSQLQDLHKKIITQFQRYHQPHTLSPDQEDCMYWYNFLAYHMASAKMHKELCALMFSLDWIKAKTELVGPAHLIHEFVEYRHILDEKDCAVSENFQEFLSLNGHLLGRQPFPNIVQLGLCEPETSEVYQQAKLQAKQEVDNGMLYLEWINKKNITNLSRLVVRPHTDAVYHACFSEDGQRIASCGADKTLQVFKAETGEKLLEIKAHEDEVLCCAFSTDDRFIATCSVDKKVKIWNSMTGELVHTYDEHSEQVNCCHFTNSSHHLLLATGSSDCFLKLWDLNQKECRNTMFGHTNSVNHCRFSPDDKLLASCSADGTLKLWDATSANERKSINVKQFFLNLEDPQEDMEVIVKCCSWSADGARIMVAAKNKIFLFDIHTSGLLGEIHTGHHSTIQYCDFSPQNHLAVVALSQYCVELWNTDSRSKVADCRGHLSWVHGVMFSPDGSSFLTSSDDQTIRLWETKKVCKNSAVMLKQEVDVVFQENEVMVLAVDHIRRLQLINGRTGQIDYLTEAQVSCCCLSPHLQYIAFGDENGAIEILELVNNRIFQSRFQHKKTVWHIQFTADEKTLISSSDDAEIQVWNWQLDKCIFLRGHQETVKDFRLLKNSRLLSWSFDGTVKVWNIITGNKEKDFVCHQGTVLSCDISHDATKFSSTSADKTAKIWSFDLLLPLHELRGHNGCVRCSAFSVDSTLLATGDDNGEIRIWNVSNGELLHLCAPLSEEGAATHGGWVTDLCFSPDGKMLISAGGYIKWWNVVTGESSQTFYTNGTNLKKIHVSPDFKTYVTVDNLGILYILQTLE
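System – cell-free apoptosome with Apaf-1, procaspase-3 and caspase-9 · Buffer or medium – pH 7.5 Hepes buffer with CHAPS, BSA, DTT · Also added – cytochrome c with DEVD-Rh110 · Times – 30 min compound preincubation, 50 min activation, room temperature · Technique – Rh110 fluorescence intensity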
MIN6 prolif = inducers of MIN6 beta-cell proliferation, primary screen, ATP luminescence, uHTS. MIN6 cells proliferation, ATPlite luminescence, 48 h; cells starved in 0.2% serum; 100% = growth in 10% serum. proliferation, % at 10 µM. actives 0.29% (n = 330,000);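 active = compounds whose signal lies at least 3.5 SD above the mean of all wells on their plate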;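 also: 0% = DMSO-treated cells in low-serum medium and 100% = 10% serum control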
hiPSC survival = enhancers of single-cell hiPSC survival, primary screen, ATPlite luminescence; survival enhancement, % at 20 µM; actives 0.044% (n = 360,000); 100% = ROCK inhibitor wells, 0% = DMSO; in the data active = survival enhancement above about 18%;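 also: cells exposed to compounds for 16 hours before the ATP read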
MPTP inh = mitochondrial permeability transition pore inhibitors, primary screen, biochemical, isolated mouse mitochondria, absorbance; AID 602449, 2012; inhibition, % at 10 µM; actives 1.4% (n = 360,000); Ca2+ swelling absorbance, 30 min;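 active = inhibition of 50% or more, scaled per plate between neutral and stimulator controls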;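 also: 0% = DMSO wells given calcium and 100% = 1 mM EGTA wells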
Rh123 counter = fluorescence retest of MPTP screen hits in isolated mitochondria, single concentration; inhibition, % at 10 µM; actives 78% (n = 5,000); membrane potential, Rhodamine 123 fluorescence; AID 624504, 2012; shares compounds with MPTP inh; in the data active = inhibition above about 22%;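 also: 0% = DMSO vehicle and 100% = positive control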
MPTP abs DR = mitochondrial permeability transition pore inhibitors, dose response, biochemical, absorbance, uHTS hits; shares compounds with MPTP inh; isolated mitochondria swelling; IC50, µM; actives 58% (n = 780); AID 651561, 2012; in the data active = IC50 below about 20 µM
MPTP counter DR = fluorescent counter-screen in isolated mitochondria, dose response, counter-screen for MPTP inhibitor project, biochemical, fluorescence, uHTS hits | shares compounds with MPTP inh | isolated mitochondria counterscreen, fluorescence read-out | IC50, µM | actives 49% (n = 780) | AID 651564, 2012; in the data active = IC50 below about 80 µM
Active calls of the source: *; i = inactive; u = inconclusive; x = no result given.

SMILES	Exocytosis inh	UBC13 inh	Apaf-1 inh	MIN6 prolif	hiPSC survival	MPTP inh	Rh123 counter	others
O=C1c2cccc(OCc3ccc(F)cc3)c2CCN1Cc1ccc(F)cc1	17.9	1.4	35.3	0.0	-2.1	79.4*	83.2*
CCCc1nc(C)cc(N2CCN(c3ccccc3)CC2)n1	40.6	5.2	10.2	1.9	1.0	-0.5	x
O=[N+]([O-])c1ccc2c(c1N1CCCCC1)=NC1(CCCCC1)[N+]=2[O-]	26.8	-85.6	13.0	-4.2	0.7	57.8*	35.7*
Cc1ccc(CN=Cc2[nH]c3ccc(Br)c(Cl)c3c2O)cc1	9.2	-35.5	36.4	-4.7	-3.4	69.1*	-1.6
O=C(Nc1ccc(Cl)cc1)Nc1ccccc1CC[N+](=O)[O-]	-2.6	-0.2	7.4	-1.4	-0.9	83.2*	85.4*
CCOC(=O)c1ccc(N/N=C/c2cc(Br)cc([N+](=O)[O-])c2O)cc1	3.4	-15.7	0.3	0.4	-0.8	74.4*	21.4*
Cc1cccc(NC(=O)CNC(=O)c2cc(S(=O)(=O)N(C)C)ccc2N2CCCC2)c1C	-5.0	x	x	x	5.3	-0.5	x
O=C1CCCC2=C1C(c1ccccc1)C1C(=O)c3ccccc3C1=N2 (stereo not drawn)	4.5	-142.1	3.2	-0.4	0.8	4.1	x
CC(NC(=S)NCc1ccc(F)cc1)C12CC3CC(CC(C3)C1)C2 (stereo not drawn)	0.2	3.1	16.2	-5.2	0.1	80.2*	90.3*
O=C(C[C@H]1C[C@H](C(=O)N2CCCCC2)[C@@]2(CCc3ccccc3)c3[nH]c4ccc(Cl)cc4c3CCN2C1=O)NCCc1ccccn1	13.0	x	33.7	x	0.5	-0.8	x
COc1ccc(-c2nc3c4c(ncn3n2)-c2ccccc2CC42CCCC2)cc1	3.2	-3.0	5.7	-1.3	-0.8	78.1*	1.2	MPTP abs DR=>100;MPTP counter DR=>80
CCCCN(CCCNC(=O)c1ccc2c(c1)NC(=O)CN2C)c1ccccc1	2.1	x	x	x	-1.5	0.2	x
COc1ccc(C)cc1-n1nnnc1SCc1csc(C)n1	0.5	2.7	6.6	1.3	-2.0	0.6	x
O=C(Nc1ccccc1)Nc1ccc2nnsc2c1	-8.1	4.8	-10.0	-4.2	0.4	82.7*	72.1*
COc1ccc(OCc2nc3c4c(ncn3n2)-c2ccccc2CC42CCCC2)cc1	-2.0	9.1	2.0	0.0	3.3	35.1	x
Cc1cc(C)c(O)c(-c2cc(C(=O)Nc3cccnc3)[nH]n2)c1	2.4	-8.3	-6.5	-1.9	-0.1	58.9*	59.6*
Cc1ccc(NC(=O)Nc2ccc(F)cc2)cc1Cl	-1.7	-0.5	-5.7	-1.7	-1.6	94.7*	90.0*
N#Cc1cc(C(=O)c2cc(Br)ccc2O)cn(Cc2ccccc2)c1=O	1.2	-8.8	0.6	-5.5	-2.7	51.7*	77.3*
Cc1cc2oc(=O)cc(CN(C)Cc3ccccc3F)c2cc1Cl	28.3	-5.2	27.7	0.0	0.2	1.4	x
CCCOc1cccc(C(=O)NC(=S)Nc2ccc(N3CCN(C)CC3)cc2)c1	16.3	29.0	21.0	-5.9	-1.6	76.4*	-7.5	MPTP abs DR=7.12*;MPTP counter DR=38.7*
C[N+](C)(C)c1ccc(/C=N/Nc2nc(Cl)c(C#N)c(Cl)c2Cl)cc1	-1.8	x	x	x	-1.3	92.4*	95.2*
Cn1c(=O)c2[nH]c(CCNC(=O)c3ccccc3)nc2n(C)c1=O	-0.6	x	x	x	-1.4	-0.4	x
COc1ccc(C)cc1N1CC(C(=O)OCc2nc(N)nc(Nc3ccccc3C)n2)CC1=O (stereo not drawn)	-15.4	1.2	4.2	-2.1	-0.3	-0.5	x
O=C(Nc1ccccc1Cl)c1c(F)c(F)c(F)c(F)c1F	2.9	-3.9	10.8	-6.0	0.6	-0.2	x
C=CCCc1ccc(C#N)c(SCc2c(C(=O)OCC)c3cc(OC(C)=O)c(Br)cc3n2C)n1	10.1	-5.0	9.8	-5.4	1.2	71.3*	75.8*
SMILES	Exocytosis inh	UBC13 inh	Apaf-1 inh	MIN6 prolif	hiPSC survival	MPTP inh	Rh123 counter	others
CCCCCCCCN1C(=O)[C@H](CC(=O)NCc2ccccc2)C[C@@]2(C(=O)OC)CCCCC=C12	17.3	x	x	x	-0.4	0.2	x
O=C(NCCN1CCN(c2ccccc2)CC1)c1cccn2c(=O)c3ccccc3nc12	-1.8	11.6	26.6	-1.3	0.0	1.6	x
CN1/C(=C/C=C/c2n(C)c3cc([N+](=O)[O-])c([N+](=O)[O-])cc3[n+]2C)C(C)(C)c2ccccc21	-3.5	x	x	x	-3.7	80.8*	-9.3	MPTP abs DR=i;MPTP counter DR=<2.5*
Cc1ccc(-c2cc(-c3n[nH]c(=S)o3)c3ccccc3n2)cc1	-2.8	x	x	x	-0.9	93.6*	63.5*
CCOC(=O)c1c(CSc2nc(C)cc(C)c2C#N)n(C)c2cc(Br)c(OC(C)=O)cc12	-3.0	-32.9	10.4	-5.8	1.7	47.9	x
O=C(CCSc1ccc(Cl)c(Cl)c1)NC12CC3CC(CC(C3)C1)C2	2.6	-9.0	27.7	-2.2	-1.6	52.1*	45.1*
CS(=O)(=O)c1nc(S(=O)(=O)c2ccc(Cl)cc2)c(NCCCn2ccnc2)s1	1.4	-5.0	4.1	1.5	0.1	-2.2	x
Cc1c(C)n(Cc2ccccc2)c2ncnc(Cl)c12	24.5	8.3	7.8	-3.7	0.5	56.4*	65.2*
Cc1ccc(-c2nnc(SCC(=O)N(C)C)nc2-c2ccc(C)cc2)cc1	10.9	4.4	8.0	0.3	-0.7	72.7*	-0.7	MPTP abs DR=17.4*;MPTP counter DR=>80
O=C([C@H]1O[C@@H](n2ccc(=O)[nH]c2=O)[C@H](O)[C@@H]1O)N1CCN(Cc2ccccn2)CC1	-6.8	x	x	x	-0.4	-2.4	x
CC1=C(C)/C(=N\OS(=O)(=O)c2ccccc2)C=CC1=O	96.8*	-12.2	0.1	-3.2	-3.9	109.4*	99.1*
Cc1nc2ccccn2c1C(=O)NNS(=O)(=O)c1ccc(C(C)(C)C)cc1	2.3	-1.8	-9.4	-1.6	4.8	75.9*	71.6*
COc1ccc(-c2sc3ccc(OC)cc3c2-c2ccc(OCCN3CCOCC3)cc2)cc1	4.9	x	29.5	x	3.5	-1.7	x
CN1CCN(C(=O)CCc2nnc3ccc(N4CCC5(CC4)OCCO5)nn23)CC1	-1.6	-1.3	-9.4	0.3	-0.3	-1.3	x
CSCCC(NC(=O)c1cccc([N+](=O)[O-])c1)c1nc2ccccc2[nH]1 (stereo not drawn)	-1.5	1.6	-4.3	0.0	0.2	6.0	x
Nc1nc2ccccc2cc1C(=O)NCc1ccc(Cl)cc1Cl	-3.8	x	x	x	0.1	67.1*	97.3*
